Assays:
A549 cells [1] = experiment: DNA damage, γH2AX imaging and Western blot, A549 cells; assay type: cell-based, human
Summary of the method: (§1)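 Cells (5 × 10^4/well) were exposed for 2 h to PBS, unlabeled peptide, free 211At or test compound (1.85, 3.7, 18.5, 37 kBq), then recovered 24 h in fresh medium. For imaging, cells were fixed, permeabilized and stained with mouse anti-γH2AX (1:800). For blotting, RIPA lysates (BCA-normalized) were run on 10% SDS-PAGE and transferred to PVDF. Blocking was 5% milk for 1 h, anti-γH2AX was applied at 4 °C for 12 h, with ECL detection and GAPDH as loading control.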

SCLC tumors (H446) [2] = experiment: MHC-I and calreticulin expression in SCLC tumors; assay type: in vivo, BALB/c nude mice; details: 1110 kBq administration group, day 1, 4, and 8
Summary of the method: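 In nude mice bearing s.c. H446 tumors, test compound was given i.v. as 1110 kBq once or 370 kBq on days 0, 3 and 7, with PBS controls. Tumors were examined on days 1, 4 and 8 after treatment. MHC-I and calreticulin were stained by immunohistochemistry per manufacturer's instructions, and expression was quantified. Three independent experiments were run in triplicate, reported as mean ± s.d.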

H446 cells [3] = experiment: Cellular uptake / binding ratio, H446 cells; assay type: cell-based, human
Summary of the method: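 Cells were grown in RPMI-1640 with 10% FCS at 37 °C and 5% CO2. Suspensions of 5 × 10^6 cells in PBS, in low-bind tubes, got 3.7 kBq and were agitated at 37 °C for 1, 3 or 6 h. Cells were then pelleted and rinsed twice with ice-cold PBS, and pellets and pooled supernatant/washes were gamma-counted. Parallel tubes held unlabeled peptide as blocker for nonspecific binding. Three independent experiments were run in triplicate.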

[4] = Adverse effects in SCLC tumor-bearing mice; assay type: in vivo, BALB/c nude mice
Summary of the method: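 H446 cells (1 × 10^7 in 0.2 mL PBS) were implanted s.c. in the left shoulder of male BALB/c nude mice aged 4–5 weeks (20 ± 1 g). Mice were randomized at 2 weeks and given i.v. tail-vein PBS, unlabeled peptide 5 mg/kg, or test compound (370 kBq, 1110 kBq, or 370 kBq on days 0, 3 and 7). Body weight was followed for 30 days. Blood counts were taken on days 14 and 28 (n = 4). ALT, AST, BUN and Cr were measured on day 28. Liver, spleen, kidney, stomach and lung were H&E-stained at day 30.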

A549 cells [5] = experiment: In vitro cytotoxicity; assay type: cell-based, human; details: 24 h exposure, low-level SSTR2 A549 cells
[6] = In vitro stability in mouse serum; assay type: in vitro ADME; details: room temperature, 24 h of incubation, iTLC, average of three independent samples
H446 cells [7] = experiment: DNA damage, γH2AX imaging and Western blot, H446 cells; assay type: cell-based, human
Summary of the method: as §1

SCLC tumors (H446) [8] = experiment: Therapeutic efficacy against SCLC; assay type: in vivo, BALB/c nude mice; details: for tumor growth compared with the PBS control group: n = 6–10
Summary of the method: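 Xenografts were s.c. H446 (1 × 10^7 cells) in male BALB/c nude mice, randomized 2 weeks post-inoculation. Tumor size and weight were tracked for 30 days (n = 6–10), and tumor volumes were analysed by one-way ANOVA. At day 30, formalin-fixed tumors had H&E and γH2AX immunofluorescence.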

[9] = Biodistribution in SCLC tumor-bearing BALB/c nude mice; assay type: in vivo
Summary of the method: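 H446 cells (1 × 10^7 in 0.2 mL PBS) implanted subcutaneously in left shoulder of male nude mice, 4–5 weeks, 20 ± 1 g. 211At-labelled test compound or free 211At (1110 kBq each) given in parallel via tail vein, n = 4 per group. Killed at 1, 3, 6, 12, 24 h. Tumor, main tissues and whole blood weighed and gamma-counted. Values as %ID/g (thyroid %ID/organ), mean ± s.d.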

[10] = groups A, D (1110 kBq) and E (3 × 370 kBq), day 30
[11] = groups D (1110 kBq) and E (3 × 370 kBq), day 30

## N-succinimidyl-3-[^211At]astatobenzoate-Oct [[^211At]SAB-Oct]
A549 cells [1]; 1.85, 3.7, 18.5, or 37 kBq
  γH2AX protein expression, Western blot, A549 cells: slightly expressed only when the dose reached 18.5 or 37 kBq
A549 cells [1]; 37 kBq, ***P < 0.001, still much lower than in H446
  level of γH2AX in A549 cells compared to PBS: slightly higher
SCLC tumors (H446) [2]
  expression of MHC-I and calreticulin in tumor over time: first increasing and then decreasing
H446 cells [3]; 5 × 10^6 cells in PBS, 3.7 kBq, 37 °C, 1, 3 and 6 h, gamma counter, triplicate
  binding ratio to H446 cells in comparison to A549 cells: significantly higher
H446 cells [3]; 100-fold excesses of unlabeled Oct as blocking agent
  binding ratio to H446 cells with Oct block: markedly decreased
[4]; 1110 kBq
  liver or kidney biochemical function: did not significantly alter
[4]; 1110 kBq doses
  leukocytopenia or weight loss: not observed
[4]; 1110 kBq group, day 28
  leukocytopenia: No leukocytopenia
[4]; 1110 kBq, day 28, P > 0.05
  Bun values: trend of decreased Bun values
[4]; day 14 and day 28 postinjection, 1110 kBq or multiple dosing, n = 4
  blood cells (leukocyte, lymphocyte, thrombocyte, erythrocyte counts, hematocrit, hemoglobin): no significant change
[4]; day 28, P > 0.05, groups A–E
  difference in ALT and AST concentrations between each group: not significant
  difference in Bun and Cr concentrations between treatments: not significant
[4]; [10]
  liver H&E: No obvious morphological difference
  lung H&E: no obvious abnormalities
[4]; [11]
  kidney H&E: brush border of a few renal tubular epithelial cells was slightly exfoliated
  stomach H&E: mild exfoliation of extensive mucosal epithelium
A549 cells [5]
  in vitro cytotoxicity to A549 cells: specifically killed SSTR2-positive SCLC cells but not low-level SSTR2 A549 cells
[6]
  radiochemical purity (RCP) after incubation in mouse serum: 93%
H446 cells [7]; 1.85, 3.7, 18.5, or 37 kBq
  γH2AX protein, Western blot, H446 cells: visually increased
H446 cells [7]; 18.5 and 37 kBq, ****P < 0.001
  level of γH2AX in H446 cells compared to PBS: distinct dose-dependent increase
SCLC tumors (H446) [8]; 1110 kBq, day 30, compared with PBS and unlabeled octreotide groups
  tumor cell necrosis in H&E assay: highest cell necrosis
SCLC tumors (H446) [8]; 1110 kBq, day 30 after injection
  clusters of γH2AX foci in dissected tumors: still visible
SCLC tumors (H446) [8]; group C, single i.v. injection 370 kBq, monitored 30 days
  tumor growth compared with the PBS control group: significantly inhibited
SCLC tumors (H446) [8]; group D, single i.v. injection 1110 kBq, monitored 30 days
  tumor growth compared with the PBS control group: significantly inhibited
SCLC tumors (H446) [8]; group E, 3 times 370 kBq on days 0, 3, and 7, monitored 30 days
  tumor growth compared with the PBS control group: significantly inhibited
[9]; 1110 kBq i.v.
  uptake in the lung and intestines: physiologically high uptake
[9]; 1110 kBq i.v., 1 to 24 h
  radioactivity uptake in the thyroid: low radioactivity uptake
[9]; 1110 kBq i.v., 1 h, n = 4, mean ± s.d., gamma counter
  stomach uptake at 1 h postinjection: 17.99 ± 19.65 % ID/g
[9]; 1110 kBq i.v., 3 h postinjection, n = 4, mean ± s.d.
  maximum tumor uptake: 11.46 ± 4.35 % ID/g
[9]; 1110 kBq i.v., 24 h
  radioactivity in all tissues after 24 h: Low levels of radioactivity
[9]; 1110 kBq i.v., 24 h, n = 4, mean ± s.d.
  stomach uptake at 24 h: 2.87 ± 0.86 % ID/g
[9]; observed in the spleen, lung, and stomach
  deastatination in vivo: slight deastatination
